Reference: ChEMBL document CHEMBL4219124, “Alleviating CYP and hERG liabilities by structure optimization of dihydrofuran-fused tricyclic benzo[d]imidazole series - Potent, selective and orally efficacious microsomal prostaglandin E synthase-1 (mPGES-1) inhibitors: Part-2” (Bioorg Med Chem Lett, 2018)
Residue numbers refer to the chain shown, from its start.

How the values were obtained:
[1] = Half life in Beagle dog at 10 mg/kg, po; assay type: ADME, organism-based, Canis lupus familiaris; conditions: in vivo
Procedure, shortened: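 Half-life calculated from plasma profiles after oral dosing at 10 mg/kg. Rat: male Sprague-Dawley, 0.5% methylcellulose suspension, n = 3. Dog and cynomolgus monkey: Tween 80 (2.5 μL/mL) + 0.5 (w/v) MC suspension.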

[2] = Tmax in Beagle dog at 10 mg/kg, po; assay type: ADME, organism-based, Canis lupus familiaris; conditions: in vivo
Procedure, shortened: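 Tmax from oral 10 mg/kg dosing. Rat: male Sprague-Dawley, 0.5% MC suspension, n = 3. Guinea pig: 20% NMP + 0.5% MC suspension, n = 3. Dog and monkey: 2.5 μL/mL Tween 80 + 0.5% MC suspension.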

[3] = AUC (0 to 24 hrs) in Sprague-Dawley rat at 10 mg/kg, po; assay type: ADME, organism-based; parameters: dose 10 mg/kg, time < 24 hr, route oral; conditions: in vivo
Procedure, shortened: (§1)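 Single oral dose of 10 mg/kg. Cmax and AUC0-24 taken from the oral arm. Rat: male Sprague-Dawley, dosed in 0.5% methylcellulose suspension, mean ± SD (n = 3). Guinea pig: 20% NMP + 0.5% MC suspension, mean ± SD (n = 3). Dog and cynomolgus monkey: 2.5 μL/mL Tween 80 + 0.5 (w/v) MC suspension.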

[4] = Apparent volume of distribution in Beagle dog at 1 mg/kg, iv; assay type: ADME, organism-based, Canis lupus familiaris; conditions: in vivo, read-out: Vz
Procedure, shortened: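 Intravenous dose of 1 mg/kg; clearance and Vz derived from the i.v. arm. Rat (male Sprague-Dawley) vehicle 20% NMP + 20% ethanol + 60% PEG 200, mean ± SD (n = 3). Dog vehicle 20% NMP + 20% EtOH + 10% PG + 50% PEG 200:water (3:2). Monkey vehicle 10% NMP + 10% ethanol + 10% PEG + 70% PEG200:water (3:2).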

[5] = AUC (0 to 24 hrs) in Dunkin-Hartley guinea pig at 10 mg/kg, po; assay type: ADME, organism-based, Cavia porcellus; parameters: time < 24 hr, dose 10 mg/kg, route oral; conditions: in vivo; procedure, shortened: as §1
[6] = target: T1, Cytosolic phospholipase A2 (Homo sapiens) (UniProt P47712); experiment: Inhibition of cPLA2 (unknown origin) at 10 uM relative to control
T1 sequence (whole entry): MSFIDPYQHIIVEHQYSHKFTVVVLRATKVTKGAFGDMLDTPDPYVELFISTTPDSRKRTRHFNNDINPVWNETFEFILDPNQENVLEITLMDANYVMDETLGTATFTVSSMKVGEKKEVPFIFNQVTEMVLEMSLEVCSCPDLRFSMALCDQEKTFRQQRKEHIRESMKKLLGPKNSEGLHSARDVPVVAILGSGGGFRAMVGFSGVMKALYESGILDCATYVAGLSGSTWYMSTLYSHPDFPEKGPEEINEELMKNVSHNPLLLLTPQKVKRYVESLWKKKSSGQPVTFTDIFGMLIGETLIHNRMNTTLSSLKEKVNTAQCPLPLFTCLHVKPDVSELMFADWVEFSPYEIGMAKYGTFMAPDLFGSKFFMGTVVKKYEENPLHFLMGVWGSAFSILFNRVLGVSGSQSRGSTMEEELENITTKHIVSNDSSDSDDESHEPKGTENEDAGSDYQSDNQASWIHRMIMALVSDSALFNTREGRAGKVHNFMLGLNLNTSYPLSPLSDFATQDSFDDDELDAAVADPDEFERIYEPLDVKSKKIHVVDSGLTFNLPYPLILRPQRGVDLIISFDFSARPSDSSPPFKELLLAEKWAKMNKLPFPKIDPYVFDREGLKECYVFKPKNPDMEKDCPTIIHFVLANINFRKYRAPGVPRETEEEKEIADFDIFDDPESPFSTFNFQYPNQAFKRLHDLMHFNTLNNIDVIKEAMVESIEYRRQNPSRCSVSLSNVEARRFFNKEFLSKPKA
Procedure, shortened: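 Selectivity panel against other prostanoid-pathway enzymes. % inhibition values are means of at least two experiments, each in duplicate.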

Prostaglandin E synthase = target: T2, Prostaglandin E synthase (Homo sapiens, UniProt O14684); experiment: Inhibition of mPGES1 in human A549 cells assessed as reduction in IL-1beta-induced PGE2 production preincubated for 30 mins followed by incubation with IL-1beta for 16 to 20 hrs measured after 10 mins by HTRF assay; assay type: cell-based
T2 sequence (O14684 whole entry): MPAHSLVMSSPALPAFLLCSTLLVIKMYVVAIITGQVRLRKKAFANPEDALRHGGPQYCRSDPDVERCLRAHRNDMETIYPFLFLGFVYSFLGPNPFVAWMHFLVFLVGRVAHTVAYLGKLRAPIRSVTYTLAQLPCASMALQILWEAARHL

[7] = target: T3, Prostaglandin E synthase (Macaca fascicularis) (UniProt Q6PWL6); experiment: Inhibition of mPGES1 in rhesus monkey whole blood assessed as reduction in LPS-induced PGE2 production at 10 uM measured after 20 to 24 hrs relative to control; conditions: Macaca mulatta
T3 sequence (whole entry): T2 sequence (O14684 whole entry) with V7A, V108L, A112V
Procedure, shortened: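 Rhesus monkey whole blood stimulated with LPS; PGE2 inhibition measured relative to vehicle control […]. At least two experiments, each in duplicate; run by an external contract lab.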

[8] = Cmax in cynomolgus monkey at 10 mg/kg, po; assay type: ADME, organism-based, Macaca fascicularis; parameters: dose 10 mg/kg, route oral; conditions: in vivo; procedure, shortened: as §1
[9] = Ratio of drug uptake in brain to plasma of Sprague-Dawley rat at 10 mg/kg, po; assay type: ADME, organism-based; conditions: read-out: BPR
[10] = Ratio of drug uptake in brain to plasma of Dunkin-Hartley guinea pig at 10 mg/kg, po; assay type: ADME, organism-based, Cavia porcellus; conditions: for Kp: Dunkin-Hartley, brain/plasma, read-out: BPR
[11] = Ratio of drug uptake in brain to plasma of cynomolgus monkey at 10 mg/kg, po; assay type: ADME, organism-based, Macaca fascicularis; conditions: read-out: BPR
[12] = target: T4, Nuclear receptor subfamily 1 group I member 2 (Homo sapiens, UniProt O75469); experiment: Activation of human PXR at 10 uM relative to rifampicin; assay type: ADME
T4 sequence (O75469 whole entry): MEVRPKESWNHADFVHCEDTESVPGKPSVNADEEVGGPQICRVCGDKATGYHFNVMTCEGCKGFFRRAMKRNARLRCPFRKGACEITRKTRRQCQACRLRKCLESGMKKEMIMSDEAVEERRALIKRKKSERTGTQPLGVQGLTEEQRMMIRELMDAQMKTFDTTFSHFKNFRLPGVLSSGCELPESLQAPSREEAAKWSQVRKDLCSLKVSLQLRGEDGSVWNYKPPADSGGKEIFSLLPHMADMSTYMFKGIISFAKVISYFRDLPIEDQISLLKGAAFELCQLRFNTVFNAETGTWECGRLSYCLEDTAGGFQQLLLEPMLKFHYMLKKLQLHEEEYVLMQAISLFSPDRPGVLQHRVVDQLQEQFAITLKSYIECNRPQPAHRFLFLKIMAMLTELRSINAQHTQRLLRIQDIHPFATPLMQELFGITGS
Procedure, shortened: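 Activation of human PXR with test compound at 10 µM, expressed relative to the rifampicin effect.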

[13] = tested on: Prostaglandin F synthase (Homo sapiens); experiment: Inhibition of human PGF synthase assessed as decrease in PGF2alpha production at 10 uM relative to control
[14] = target: Prostaglandin F synthase (Homo sapiens); experiment: Inhibition of human PGF synthase assessed as decrease in PGF2alpha production

| SMILES | half-life [1] [h] | Tmax [2] [h] | AUC(0-t) at 24 h [3] [ng·h/mL] | Vd [4] [L/kg] | AUC(0-t) at 24 h [5] [ng·h/mL] | inhibition [6] [%] | IC50 (Prostaglandin E synthase) [nM] | inhibition [7] [%] | Cmax [8] [ng/mL] | Kp [9] | Kp [10] | Kp [11] | Activity [12] [%] | inhibition [13] [%] | IC50 [14] [nM] | BPR ([10]; brain, BLD = below limit of detection) |
| --- | --- | --- | --- | --- | --- | --- | --- | --- | --- | --- | --- | --- | --- | --- | --- | --- |
| CC1(C)Cc2c(c(C(=O)Nc3ccc(C(F)(F)F)cn3)cc3nc(Nc4c(Cl)cccc4Cl)[nH]c23)O1 | 17 | 12 | 4020 | 5.4 | 639 | 4.3 | 4.1 | 37 | 323 | 0.16 | 0.58 | 0.37 | 46 | 15.4 | – | – |
| CC1(C)Cc2c(c(C(=O)Nc3ccc(F)c(C(F)(F)F)c3)cc3nc(Nc4c(F)cccc4Cl)[nH]c23)O1 | 14.4 | 12 | 11000 | 1.94 | 4120 | – | 14 | 50.4 | 680 | 0.18 | 0.44 | 0.32 | 34 | 100 | 2320 | – |
| Cn1c(Nc2c(F)cccc2Cl)nc2cc(C(=O)Nc3cccc(C(F)(F)F)c3)c3c(c21)CC(C)(C)O3 | – | – | – | – | – | 10.6 | 3 | – | – | – | – | – | – | 61.4 | 3180 | – |

Now from value to molecule:

| half-life [1] [h] | Tmax [2] [h] | AUC(0-t) at 24 h [3] [ng·h/mL] | Vd [4] [L/kg] | AUC(0-t) at 24 h [5] [ng·h/mL] | inhibition [6] [%] | IC50 (Prostaglandin E synthase) [nM] | inhibition [7] [%] | Cmax [8] [ng/mL] | Kp [9] | Kp [10] | Kp [11] | Activity [12] [%] | inhibition [13] [%] | IC50 [14] [nM] | BPR ([10]; brain, BLD = below limit of detection) | SMILES |
| --- | --- | --- | --- | --- | --- | --- | --- | --- | --- | --- | --- | --- | --- | --- | --- | --- |
| – | – | – | – | – | 22.9 | 9.6 | – | – | – | – | – | – | 99.2 | 2470 | – | CC1(C)Cc2c(c(C(=O)Nc3cc(C(F)(F)F)ccc3F)cc3nc(Nc4c(F)cccc4Cl)[nH]c23)O1 |
| 20 | 8 | 2580 | 9.17 | 408 | 5.1 | 30 | 48.2 | 499 | 0.04 | – | 0.16 | 57 | 17.9 | – | Bld | Cc1cccc(Cl)c1Nc1nc2cc(C(=O)Nc3cc(C(F)(F)F)ccc3F)c3c(c2[nH]1)CC(C)(C)O3 |
